Reference: ChEMBL document CHEMBL4387713, “Galloyl Carbohydrates with Antiangiogenic Activity Mediated by Capillary Morphogenesis Gene 2 (CMG2) Protein Binding” (J Med Chem, 2019)

Tested on: not listed separately
Experiment: Toxicity in C57BL/6J mouse assessed as body weight loss at 10 mg/kg, ip
Format: organism-based
Details: in vivo
Summary of the method: (§1)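 C57BL/6J mice given 80 ng bFGF slow-release pellets in the cornea about 1.0 mm from the temporal limbus. Compound diluted 5:1 in saline, 10 mg/kg/day ip. Vehicle is DMSO/NMP/Tween/Cremophor in saline. Vessel area compared with vehicle by t-test (vehicle n = 9, treated n = 10). Body weight followed against vehicle-treated mice.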

Row | SMILES | Activity
1 | O=C(OC[C@H]1O[C@@H](OC(=O)c2cc(O)c(O)c(O)c2)[C@@H](OC(=O)c2cc(O)c(O)c(O)c2)[C@@H](OC(=O)c2cc(O)c(O)c(O)c2)[C@@H]1OC(=O)c1cc(O)c(O)c(O)c1)c1cc(O)c(O)c(O)c1 | Non-Toxic

Tested on: EA.hy 926
Experiment: Antimigratory activity in human EAhy926 cells measured at 10 mins interval for 12 hrs by time-lapse transmitted light microscopy
Details: not given

Row | SMILES | IC50 [nM]
2 | O=C(OC[C@H]1O[C@@H](OC(=O)c2cc(O)c(O)c(O)c2)[C@@H](OC(=O)c2cc(O)c(O)c(O)c2)[C@@H](OC(=O)c2cc(O)c(O)c(O)c2)[C@@H]1OC(=O)c1cc(O)c(O)c(O)c1)c1cc(O)c(O)c(O)c1 | 365 to 400

Target: Anthrax toxin receptor 2 (Homo sapiens, UniProt P58335, C178A/R40C)
Experiment: Inhibition of AF488-labelled PA binding to AF546- labelled GST-tagged CMG2 R40C/C178A double mutant (unknown origin) expressed in Escherichia coli BL21 DE3 measured after 4 hrs by FRET assay
Details: not given

Sequence of Anthrax toxin receptor 2 (P58335 whole entry, looked up, stated change not applied): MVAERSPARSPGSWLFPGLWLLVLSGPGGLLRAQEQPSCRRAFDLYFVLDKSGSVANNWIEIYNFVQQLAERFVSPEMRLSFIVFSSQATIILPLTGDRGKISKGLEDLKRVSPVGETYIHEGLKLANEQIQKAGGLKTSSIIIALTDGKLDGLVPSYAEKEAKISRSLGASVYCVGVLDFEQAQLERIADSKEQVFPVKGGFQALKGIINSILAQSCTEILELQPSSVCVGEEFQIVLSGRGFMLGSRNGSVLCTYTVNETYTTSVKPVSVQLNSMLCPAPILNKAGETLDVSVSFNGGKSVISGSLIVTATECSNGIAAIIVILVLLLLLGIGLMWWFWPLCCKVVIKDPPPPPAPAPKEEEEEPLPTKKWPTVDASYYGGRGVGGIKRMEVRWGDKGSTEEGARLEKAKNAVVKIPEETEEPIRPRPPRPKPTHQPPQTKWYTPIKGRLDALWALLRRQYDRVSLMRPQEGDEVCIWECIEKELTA

Row | SMILES | IC50 [nM]
3 | O=C(OC[C@H]1O[C@H](O[C@H]2O[C@H](COC(=O)c3cc(O)c(O)c(O)c3)[C@@H](OC(=O)c3cc(O)c(O)c(O)c3)[C@H](OC(=O)c3cc(O)c(O)c(O)c3)[C@H]2OC(=O)c2cc(O)c(O)c(O)c2)[C@@H](OC(=O)c2cc(O)c(O)c(O)c2)[C@@H](OC(=O)c2cc(O)c(O)c(O)c2)[C@@H]1OC(=O)c1cc(O)c(O)c(O)c1)c1cc(O)c(O)c(O)c1 | > 10000
4 | O=C(OC[C@H]1O[C@@H](OC(=O)c2ccc(O)c(O)c2O)[C@@H](OC(=O)c2ccc(O)c(O)c2O)[C@@H](OC(=O)c2ccc(O)c(O)c2O)[C@@H]1OC(=O)c1ccc(O)c(O)c1O)c1ccc(O)c(O)c1O | 132
5 | O=C(OC[C@H]1OC(O)[C@H](OC(=O)c2cc(O)c(O)c(O)c2)[C@@H](OC(=O)c2cc(O)c(O)c(O)c2)[C@H]1OC(=O)c1cc(O)c(O)c(O)c1)c1cc(O)c(O)c(O)c1 (stereo partly drawn) | 167
6 | O=C(O[C@@H]1OC[C@@H](OC(=O)c2ccc(O)c(O)c2O)[C@@H](OC(=O)c2ccc(O)c(O)c2O)[C@H]1OC(=O)c1ccc(O)c(O)c1O)c1ccc(O)c(O)c1O | > 10000
7 | O=C(OC[C@H]1O[C@H](O[C@H]2O[C@H](COC(=O)c3ccc(O)c(O)c3O)[C@@H](OC(=O)c3ccc(O)c(O)c3O)[C@H](OC(=O)c3ccc(O)c(O)c3O)[C@H]2OC(=O)c2ccc(O)c(O)c2O)[C@@H](OC(=O)c2ccc(O)c(O)c2O)[C@@H](OC(=O)c2ccc(O)c(O)c2O)[C@@H]1OC(=O)c1ccc(O)c(O)c1O)c1ccc(O)c(O)c1O | > 10000
8 | O=C(OC[C@H]1O[C@H](OC(=O)c2ccc(O)c(O)c2O)[C@@H](OC(=O)c2ccc(O)c(O)c2O)[C@@H](OC(=O)c2ccc(O)c(O)c2O)[C@@H]1OC(=O)c1ccc(O)c(O)c1O)c1ccc(O)c(O)c1O | > 10000
9 | O=C(OCC(OC(=O)c1ccc(O)c(O)c1O)[C@@H]1O[C@H](OC(=O)c2ccc(O)c(O)c2O)[C@H](OC(=O)c2ccc(O)c(O)c2O)[C@H]1OC(=O)c1ccc(O)c(O)c1O)c1ccc(O)c(O)c1O (single isomer, unassigned) | > 10000
10 | O=C(OC[C@H]1O[C@H](O[C@H]2[C@H](OC(=O)c3ccc(O)c(O)c3O)[C@@H](OC(=O)c3ccc(O)c(O)c3O)[C@H](OC(=O)c3ccc(O)c(O)c3O)O[C@@H]2COC(=O)c2ccc(O)c(O)c2O)[C@H](OC(=O)c2ccc(O)c(O)c2O)[C@@H](OC(=O)c2ccc(O)c(O)c2O)[C@@H]1OC(=O)c1ccc(O)c(O)c1O)c1ccc(O)c(O)c1O | 1160
11 | O=C(OC[C@H]1O[C@@H](OC(=O)c2cc(O)c(O)c(O)c2)[C@@H](OC(=O)c2cc(O)c(O)c(O)c2)[C@@H](OC(=O)c2cc(O)c(O)c(O)c2)[C@@H]1OC(=O)c1cc(O)c(O)c(O)c1)c1cc(O)c(O)c(O)c1 | 58
12 | O=C(OC[C@H]1O[C@H](OC(=O)c2cc(O)c(O)c(O)c2)[C@@H](OC(=O)c2cc(O)c(O)c(O)c2)[C@@H](OC(=O)c2cc(O)c(O)c(O)c2)[C@@H]1OC(=O)c1cc(O)c(O)c(O)c1)c1cc(O)c(O)c(O)c1 | 100
13 | O=C(OC[C@H]1O[C@H](O[C@H]2[C@H](OC(=O)c3cc(O)c(O)c(O)c3)[C@@H](OC(=O)c3cc(O)c(O)c(O)c3)[C@H](OC(=O)c3cc(O)c(O)c(O)c3)O[C@@H]2COC(=O)c2cc(O)c(O)c(O)c2)[C@H](OC(=O)c2cc(O)c(O)c(O)c2)[C@@H](OC(=O)c2cc(O)c(O)c(O)c2)[C@@H]1OC(=O)c1cc(O)c(O)c(O)c1)c1cc(O)c(O)c(O)c1 | > 10000
14 | O=C(O[C@@H]1OC[C@@H](OC(=O)c2cc(O)c(O)c(O)c2)[C@@H](OC(=O)c2cc(O)c(O)c(O)c2)[C@H]1OC(=O)c1cc(O)c(O)c(O)c1)c1cc(O)c(O)c(O)c1 | > 10000
15 | O=C(OC[C@H]1O[C@@H](OC(=O)c2cc(O)c(O)c(O)c2)[C@H](OC(=O)c2cc(O)c(O)c(O)c2)[C@@H](OC(=O)c2cc(O)c(O)c(O)c2)[C@@H]1OC(=O)c1cc(O)c(O)c(O)c1)c1cc(O)c(O)c(O)c1 [PENTAGALLOYL GLUCOSE] | 607
16 | O=C(OC[C@H]1OC(OC(=O)c2ccc(O)c(O)c2O)[C@H](OC(=O)c2ccc(O)c(O)c2O)[C@@H](OC(=O)c2ccc(O)c(O)c2O)[C@@H]1OC(=O)c1ccc(O)c(O)c1O)c1ccc(O)c(O)c1O (stereo partly drawn) | 3420
17 | O=C(O[C@H]1OC[C@@H](OC(=O)c2ccc(O)c(O)c2O)[C@@H](OC(=O)c2ccc(O)c(O)c2O)[C@H]1OC(=O)c1ccc(O)c(O)c1O)c1ccc(O)c(O)c1O | > 10000

Tested on: Mus musculus
Experiment: Inhibition of basic fibroblast growth factor-induced corneal angiogenesis in C57BL/6J mouse assessed as decrease in vessel area at 10 mg/kg administered intraperitoneally measured on 6th postoperative day relative to control
Format: functional
Details: ip
Summary of the method: as §1

Row | SMILES | inhibition in vivo at 10 mg/kg [%]
18 | O=C(OC[C@H]1O[C@@H](OC(=O)c2cc(O)c(O)c(O)c2)[C@@H](OC(=O)c2cc(O)c(O)c(O)c2)[C@@H](OC(=O)c2cc(O)c(O)c(O)c2)[C@@H]1OC(=O)c1cc(O)c(O)c(O)c1)c1cc(O)c(O)c(O)c1 | 20
